# Most compounds without a hit are left out; they make up all but 0.55% or so of the library.
# ABCB1 inh = blocks JC-1 efflux by human ABCB1 transporter. P08183. CCRF-Adr cells, flow cytometry. inhibition, % at 6.6 µM. 0.067% of 190,000 active. AID 1326; in the data active = inhibition above about 40%;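 also: 0% = vehicle and 100% = reference inhibitor; higher value means more JC-1 retained so stronger ABCB1 efflux block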
# ABCB6 inh MLPCN = inhibitors of human ABC transporter ABCB6; Q9NP58; K562-ABCB6 porphyrin accumulation, flow cytometry, 1 h; active compounds read low; fluorescence ratio to DMSO, % at 10 µM; 0.19% of 360,000 active; AID 602162;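 active = fluorescence ratio to DMSO below 75%, the collection mean minus 3 SD; inconclusive = too few cells collected in the well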;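 also: signal is porphyrin accumulated inside mitochondria; 100% equals median channel fluorescence of DMSO control wells; lower ratio means ABCB6 inhibition with less porphyrin fluorescence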
# Rad51 HR inh = blocks human Rad51 in homologous recombination | Q06609 | hRad51 DNA strand exchange, fluorescence dequenching | inhibition, % at 10 µM | 0.085% of 200,000 active;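 active = inhibition above 40% at the single screening dose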;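 also: 0% = DMSO control wells and 100% = blanks with heterologous ssDNA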
#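 material = hRad51 filaments on single-stranded DNA | reagent = Donor/quencher-labelled 47-bp dsDNA substrate | compound = 10 µM final, single point | schedule = strand-exchange reaction 15 min at room temperature | measured by = fluorescein emission 520 nm, excitation 485 nm | read-out basis = % inhibition versus plate control and blank means | benchmarks = plate controls and plate blanks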
# p97 inhibitor = blocks human p97 ATPase activity | inhibition, % at 8 µM | P55072 | recombinant p97 ATPase, Kinase-Glo ATP luminescence, 3 h | 0.42% of 220,000 active | AID 1481; in the data active = inhibition above about 15%;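 also: 0% = DMSO vehicle and 100% = wells lacking enzyme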
# HSV augment = HSV replication enhancement | maximum fold increase | 0.005% of 220,000 active | HSV replication augmentation in cells, fold increase; in the data active = maximum fold increase above about 1.5; inconclusive = no clear call, values can overlap the other calls; tested in PC3 cells
# ABCG2 block = blocks JC-1 efflux by human ABCG2 transporter. inhibition, % at 6.6 µM. 0.1% of 190,000 active. IgMXP3 cells, flow cytometry. Q9UNQ0;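 active = inhibition above 80%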;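 also: 0% = DMSO and 100% = nicardipine control wells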
#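 System: two drug-resistant human cell lines, ABCG2 and ABCB1; controls: nicardipine high and DMSO low controls; times: 10 min exposure at 25 °C with rotation, no wash; detection: flow cytometry of retained JC-1 fluorescence; read-out basis: percent efflux inhibition, scaled nicardipine 100% to DMSO 0%; doses: one concentration, 6.6 µM final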
# p97 confirm = human p97 ATPase inhibition, confirmation; shares compounds with p97 inhibitor; recombinant p97 ATPase, Kinase-Glo ATP luminescence; inhibition, % at 8 µM; 44% of 760 active; AID 1517;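 active = percent inhibition of p97 ATPase above a set limit, the primary screen's mean plus 3 SD, cut at about 15% in these data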;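 also: 0% = DMSO wells and 100% = wells lacking p97 protein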
# Starred values were filed as active, the others as inactive; i = inactive; ? = inconclusive; · = no result shown.
SMILES,ABCB1 inh,ABCB6 inh MLPCN,Rad51 HR inh,p97 inhibitor,HSV augment,ABCG2 block,p97 confirm
CN(C)S(=O)(=O)c1cccc(NC(=O)c2cc(-c3cccs3)nn2-c2ccccc2)c1,0,97,·,26*,i,8,5
CCOc1cc2c(C#N)c(N3CCCC3)nc(N)c2c(N)n1,·,97,-1,·,i,·,·
C#CCOCCOCCOCCNc1nc(N2CCN(C(=O)[C@H](CCCCN)n3cc([C@@H](N)CC(C)C)nn3)CC2)nc(N2CCN(C(=O)[C@H](Cc3cc4ccccc4[nH]3)n3cc([C@@H](N)Cc4ccc(O)cc4)nn3)CC2)n1,0,100,-1,21*,i,2,16*
COc1ccc2ccc3c(c2c1)N=CC1(O3)N(C)c2ccccc2C1(C)C (centres undefined),0,95,-3,16*,i,-1,8
COc1ccc(NS(=O)(=O)c2cc(NC(=O)CCc3ccc(OC)c(OC)c3)ccc2N2CCOCC2)cc1,·,102,·,·,·,·,·
CCOC(=O)c1nc(N/N=C/c2ccccc2)sc1Br,·,93,·,·,·,·,·
CCOc1ccc(Br)cc1S(=O)(=O)N1CCC(C(N)=O)CC1,0,93,-4,15*,i,1,7
Cc1cccc(NC(=O)c2sc(NC(=O)c3ccco3)c(C#N)c2C)c1C,0,91,6,16*,i,9,10
CC(=O)Oc1cc(C(=O)OCC(=O)N2CCc3ccccc3C2)cc(OC(C)=O)c1OC(C)=O,·,96,·,·,·,·,·
COc1cccc(CC(=S)N2CCOCC2)c1,0,101,·,16*,i,3,8
Cn1cccc1CC(=O)N/N=C/c1ccco1,·,101,16,17*,i,·,12
COC(=O)c1ccc(Cn2c(C)c(C(=O)NCc3ccc(Cl)c(Cl)c3)sc2=O)o1,·,102,·,·,·,·,·
CCOC(=O)c1c(N2C(=O)C=CC2=O)sc(C)c1C,1,101,-10,15*,i,3,6
NC(=O)c1cccc(-c2ccnc3c2CC(C(=O)NCCc2ccccc2)O3)c1 (centres undefined),·,96,·,·,·,·,·
CN1C(=O)C2(c3ccccc31)C1CCCC=C1C(C#N)=C(N)C2(C#N)C#N (centres undefined),1,108,0,17*,i,1,13
CC(=O)C1=C(C)OC2(O)c3ccccc3C(=O)C12O (centres undefined),·,93,-1,20*,i,·,8
CCn1nc(CC(=O)Nc2nnc(CC(=O)N3CCCC3)s2)c2ccccc2c1=O,0,92,-6,6,i,1,·
Clc1nc2c(-c3ccccc3)nnn2c2ccccc12,·,96,15,17*,i,·,25*
CC1(Oc2ccc3ccccc3c2)CCN(Cc2cccn2-c2nccs2)C1 (centres undefined),·,102,·,·,·,·,·
CN(C)c1ccc(-c2csc(C(C)(O)c3cccc(F)c3)n2)cc1 (centres undefined),·,100,·,·,·,·,·
CC(C)Cc1nn2c(N)c(/C=C3\C=Nc4ccccc43)c(=O)nc2s1,-1,96,-10,16*,i,-2,12
Cc1nnc2sc(SCC(=O)N3CCc4ccccc43)nn2c1=O,·,119,·,·,·,·,·
CC1=C(C(=O)N2CCOCC2)CC(CC(=O)NCCCN(C)C)C(=O)N1CCCN1CCCC1=O (centres undefined),·,99,·,·,·,·,·
Oc1cccc2cc3cccc(O)c3c(O)c12,0,100,11,15*,i,-1,14
Nc1c(-c2ccccc2)c(CSc2nc3ccccc3[nH]2)nn1-c1cccc(C(=O)O)c1,0,99,-7,16*,i,2,7
SMILES,ABCB1 inh,ABCB6 inh MLPCN,Rad51 HR inh,p97 inhibitor,HSV augment,ABCG2 block,p97 confirm
Cc1ccc(S(=O)(=O)Nc2nc3c(s2)C(=O)CC(C)(C)C3)cc1,0,99,-11,16*,i,0,5
CCn1nc(CC(=O)Nc2nnc(CC(=O)N3CCOCC3)s2)c2ccccc2c1=O,0,100,·,20*,i,1,8
C[N+](C)(CC#N)C/C=C\c1ccccc1,2,93,-1,17*,i,3,4
Oc1ccc(N=Cc2ccc(O)c(O)c2)cc1,0,96,1,21*,i,-1,13
CCC(CC)c1nn2c(N)c(/C=C3\C=Nc4ccccc43)c(=O)nc2s1,·,101,0,1,i,·,·
Cc1[nH]c(C(=O)N/N=C/c2ccc(C(=O)O)cc2)c(C)c1C(=O)N/N=C/c1ccc(C(=O)O)cc1,0,93,7,-2,i,-3,·
CCn1nc([N+](=O)[O-])c(C(C#N)c2nc3cc(C(F)(F)F)ccc3s2)c(Cl)c1=O (centres undefined),0,170,-3,35*,i,0,42*
CCCc1cc(=O)oc2cc(OCC(=O)NCCN3CCOCC3)c(Cl)cc12,·,101,·,·,·,·,·
CCc1ccc(CN2CCC(Oc3cc(C(=O)NC4CC4)ccc3OC)CC2)cc1,·,95,·,·,·,·,·
O=C(CCOc1ccccc1)Nc1ccc(S(=O)(=O)Nc2ncccn2)cc1,·,97,·,·,·,·,·
CCOc1ccc2nc(SCC(=O)NCc3ccc(OC)cc3)[nH]c2c1,·,94,·,·,·,·,·
Oc1ccc(NC(=S)N=Nc2c(O)[nH]c3ccc(Br)cc23)cc1,-1,96,10,21*,i,-3,21*
Cc1[nH][nH]c(=O)c1C(c1c(C)[nH][nH]c1=O)c1cn(Cc2ccccc2Cl)c2ccccc12,1,104,11,20*,i,4,20*
Nc1cc2nn(-c3ccccc3)nc2cc1Cl,0,117,34,19*,i,0,9
Cc1sc2ncnc(NCC(O)c3ccc([N+](=O)[O-])cc3)c2c1C (centres undefined),·,93,·,·,·,·,·
CCCCn1cnc2c(cnn2-c2ccc(F)cc2)c1=O,0,99,2,3,i,1,·
Cn1c(-c2ccccc2)c(/C=N/NC(=O)c2ccc(O)cc2)c2ccccc21,·,96,9,17*,i,·,28*
COc1cc2c(C#N)c(N3CCCC3)nc(N)c2c(N)n1,·,106,3,26*,i,·,4
O=C1NNC(c2ccccc2)=N/C1=C\c1ccccc1Cl,·,92,-11,17*,i,·,18*
Nc1nc(N)c2cc(Sc3ccc(Cl)cc3)ccc2n1,·,98,·,·,·,·,·
N/C(=N\NC(=O)c1cccc(F)c1)c1cc2ccccc2oc1=O,·,106,-9,16*,i,·,8
CCOC(=O)c1ccc(N(C(=O)c2cnccn2)C(C(=O)NC2CCCCC2)c2cn(C)nc2C)cc1 (centres undefined),0,92,4,22*,i,-1,9
O=C1CN(S(=O)(=O)c2cc(Br)ccc2Br)CCN1,·,99,·,·,·,·,·

# Source: PubChem BioAssay
